ChEMBL document CHEMBL1649157, “Intracellular activity of antibiotics against Staphylococcus aureus in a mouse peritonitis model” (Antimicrob Agents Chemother, 2009)
Active and inactive are the calls of the source. The rule behind the calls is not given here.

Assays:
Staphylococcus aureus [1] = assay: Antibacterial activity against Staphylococcus aureus E19977 infected in NMRI mouse assessed as log reduction in bacterial cfu in peritoneum at 60 mg/kg, sc administered as single dose 2 hrs after infection measured upto 19 hrs; format: functional, organism-based; parameters: dose 60 mg/kg
Procedure, shortened: (§1)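 NMRI mice were infected i.p. and given one or three doses (every 8 h), starting 2 h post-inoculation, at 200 mg/kg or 60 mg/kg, four mice per group. Peritoneal washes were sampled over 19 h of treatment. Total, extracellular and intracellular CFU/ml (lysostaphin separation) were compared with the pretreatment level; mean ± range, n = 2. Untreated controls were sampled only at 6 h of infection.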

Staphylococcus aureus [2] = assay: Bactericidal activity against Staphylococcus aureus E19977 assessed as log reduction in cfu at 2 mg/liter after 24 hrs by time-kill study; format: functional, organism-based
Procedure, shortened: (§2)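 In vitro kinetic model simulating antibiotic elimination without inoculum change. Exponential-phase E19977 was added at a final 10^6.3 CFU/ml. Starting drug concentration matched the human free peak, with the human half-life simulated. Samples were plated on 5% blood agar at 0, 2, 4, 6, 8, 12 and 24 h, with growth controls in each run. Results are shown as mean and range, n = 2.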

Staphylococcus aureus [3] = assay: Antibacterial activity against Staphylococcus aureus E19977 infected in NMRI mouse assessed as log reduction in intracellular bacterial cfu in peritoneum at 10 mg/kg, sc administered as single dose 1 hr after infection measured after 4 hrs; format: functional, organism-based; parameters: dose 10 mg/kg
Procedure, shortened: (§3)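 NMRI mice were infected i.p. with S. aureus E19977 in 5% mucin. A single dose (60 mg/kg or 10 mg/kg) was given 1, 2 or 3 h after inoculation, four mice per group. Peritoneal wash was sampled after 4 h of treatment and separated into total, extracellular and intracellular counts by lysostaphin/centrifugation. Δlog10 CFU/ml was calculated against vehicle-treated mice infected for the same time (5, 6 or 7 h).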

Staphylococcus aureus [4] = assay: Antibacterial activity against Staphylococcus aureus E19977 infected in NMRI mouse assessed as log reduction in intracellular bacterial cfu in peritoneum at 10 mg/kg, sc administered as single dose 3 hrs after infection measured after 4 hrs; format: functional, organism-based; parameters: dose 10 mg/kg; procedure, shortened: as §3
Staphylococcus aureus [5] = assay: Bactericidal activity against Staphylococcus aureus E19977 assessed as log reduction in cfu at 0.5 mg/liter after 24 hrs by time-kill study; format: functional, organism-based; procedure, shortened: as §2
Staphylococcus aureus [6] = assay: Antibacterial activity against Staphylococcus aureus E19977 infected in NMRI mouse assessed as log reduction in intracellular bacterial cfu in peritoneum at 10 mg/kg, sc administered as single dose 2 hrs after infection measured after 4 hrs; format: functional, organism-based; parameters: dose 10 mg/kg; procedure, shortened: as §3
Staphylococcus aureus [7] = assay: Antibacterial activity against Staphylococcus aureus E19977 infected in NMRI mouse assessed as log reduction in bacterial cfu in peritoneum at 10 mg/kg, sc administered as single dose 2 hrs after infection measured after 4 hrs; format: functional, organism-based; parameters: dose 10 mg/kg; procedure, shortened: as §3
Staphylococcus aureus [8] = assay: Bactericidal activity against Staphylococcus aureus E19977 assessed as log reduction in cfu at 20 mg/liter after 24 hrs by time-kill study; format: functional, organism-based; procedure, shortened: as §2
Staphylococcus aureus [9] = assay: Bactericidal activity against Staphylococcus aureus E19977 assessed as log reduction in cfu at 1.5 mg/liter after 24 hrs by time-kill study; format: functional, organism-based; procedure, shortened: as §2
Serum [10] = assay: Protein binding in human serum at 600 mg, po; format: ADME, organism-based; settings: in vivo
Staphylococcus aureus [11] = assay: Antibacterial activity against Staphylococcus aureus E19977 infected in NMRI mouse assessed as log reduction in extracellular bacterial cfu in peritoneum at 10 mg/kg, sc administered as single dose 2 hrs after infection measured after 4 hrs; format: functional, organism-based; parameters: dose 10 mg/kg; procedure, shortened: as §3
Staphylococcus aureus [12] = assay: Antibacterial activity against Staphylococcus aureus E19977 infected in NMRI mouse assessed as log reduction in bacterial cfu in peritoneum at 10 mg/kg, sc administered as single dose 3 hrs after infection measured after 4 hrs; format: functional, organism-based; parameters: dose 10 mg/kg; procedure, shortened: as §3
Staphylococcus aureus [13] = assay: Antibacterial activity against Staphylococcus aureus E19977 infected in NMRI mouse assessed as log reduction in bacterial cfu in peritoneum at 10 mg/kg, sc administered as single dose 1 hr after infection measured after 4 hrs; format: functional, organism-based; parameters: dose 10 mg/kg; procedure, shortened: as §3
Staphylococcus aureus [14] = assay: Antibacterial activity against Staphylococcus aureus E19977 infected in NMRI mouse assessed as log reduction in bacterial cfu in peritoneum at 10 mg/kg, sc administered 2 hrs after infection measured after 4 hrs; format: functional, organism-based; parameters: dose 10 mg/kg
Procedure, shortened: (§4)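 Outbred female NMRI mice (25 to 30 g) received 0.5 ml of 10^7.7 CFU/ml inoculum in 5% mucin i.p. A single dose was given 2 h post-challenge, and mice were sampled 4 h later by 2.0 ml saline peritoneal wash, pooling two mice. Extracellular and intracellular fractions were separated by 300 × g centrifugation, lysostaphin, four HBSS washes and water lysis. Counts on blood agar; median of n = 8.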

Staphylococcus aureus [15] = assay: Antibacterial activity against Staphylococcus aureus E19977 infected in NMRI mouse assessed as log reduction in intracellular bacterial cfu in peritoneum at 60 mg/kg, sc administered 2 hrs after infection evry 8 hrs as three-dose regimen measured after 19 hrs; format: functional, organism-based; parameters: dose 60 mg/kg; procedure, shortened: as §1
Staphylococcus aureus [16] = assay: Antibacterial activity against Staphylococcus aureus E19977 by Etest; format: functional
Staphylococcus aureus [17] = assay: Antibacterial activity against Staphylococcus aureus E19977 infected in NMRI mouse assessed as log reduction in intracellular bacterial cfu in peritoneum at 60 mg/kg, sc administered as single dose 2 hrs after infection measured upto 19 hrs; format: functional, organism-based; parameters: dose 60 mg/kg; procedure, shortened: as §1
Staphylococcus aureus [18] = assay: Antibacterial activity against Staphylococcus aureus E19977 infected in NMRI mouse assessed as log reduction in intracellular bacterial cfu in peritoneum at 60 mg/kg, sc administered as single dose 2 hrs after infection measured within 4 hrs; format: functional, organism-based; parameters: dose 60 mg/kg; procedure, shortened: as §1
Staphylococcus aureus [19] = assay: Bactericidal activity against Staphylococcus aureus E19977 assessed as log reduction in cfu at 1.5 mg/liter upto 24 hrs by time-kill study; format: functional; settings: in the assay text read “2.0 mg/liter” for “1.5 mg/liter”
Procedure, shortened: (§5)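 Clinical bacteremia isolate (penicillin-resistant, methicillin-susceptible). Exponential-phase bacteria were placed in an in vitro kinetic model that simulates drug elimination without changing the inoculum. The starting drug level matched the human free peak serum concentration after a single dose, with simulated human elimination half-life. Samples were taken at 0, 2, 4, 6, 8, 12 and 24 h, with growth controls in each run.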

Staphylococcus aureus [20] = assay: Bactericidal activity against Staphylococcus aureus E19977 assessed as log reduction in cfu at 2 mg/liter after 12 hrs by time-kill study; format: functional; procedure, shortened: as §5
Staphylococcus aureus [21] = assay: Antibacterial activity against Staphylococcus aureus E19977 infected in NMRI mouse assessed as log reduction in intracellular bacterial cfu in peritoneum at 10 mg/kg, sc administered 2 hrs after infection measured after 4 hrs; format: functional, organism-based; parameters: dose 10 mg/kg; procedure, shortened: as §4
Staphylococcus aureus [22] = assay: Antibacterial activity against Staphylococcus aureus E19977 infected in NMRI mouse assessed as log reduction in extracellular bacterial cfu in peritoneum at 60 mg/kg, sc administered as single dose 2 hrs after infection measured upto 19 hrs; format: functional, organism-based; parameters: dose 60 mg/kg; procedure, shortened: as §1
Staphylococcus aureus [23] = assay: Antibacterial activity against Staphylococcus aureus E19977 infected in NMRI mouse assessed as log reduction in extracellular bacterial cfu in peritoneum at 10 mg/kg, sc administered as single dose 1 hr after infection measured after 4 hrs; format: functional, organism-based; parameters: dose 10 mg/kg; procedure, shortened: as §3
Staphylococcus aureus [24] = assay: Bactericidal activity against Staphylococcus aureus E19977 assessed as log reduction in cfu at 2 mg/liter upto 24 hrs by time-kill study; format: functional; procedure, shortened: as §5
Staphylococcus aureus [25] = assay: Antibacterial activity against Staphylococcus aureus E19977 infected in NMRI mouse assessed as log reduction in extracellular bacterial cfu in peritoneum at 10 mg/kg, sc administered as single dose 3 hrs after infection measured after 4 hrs; format: functional, organism-based; parameters: dose 10 mg/kg; procedure, shortened: as §3
Staphylococcus aureus [26] = assay: Bactericidal activity against Staphylococcus aureus E19977 assessed as log reduction in cfu at 20 mg/liter upto 24 hrs by time-kill study; format: functional
Procedure, shortened: (§6)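 In vitro kinetic model: exponential-phase bacteria at a final 10^6.3 CFU/ml were exposed to a starting concentration set to the human free peak level. Elimination followed the simulated human half-life. Samples were taken at 0, 2, 4, 6, 8, 12 and 24 h and counted on 5% blood agar (detection limit 25 CFU/ml). Growth controls were included; n = 2.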

Staphylococcus aureus [27] = assay: Bactericidal activity against Staphylococcus aureus E19977 assessed as log reduction in cfu at 9 mg/liter after 24 hrs by time-kill study; format: functional, organism-based; procedure, shortened: as §2
Staphylococcus aureus [28] = assay: Antibacterial activity against Staphylococcus aureus E19977 infected in NMRI mouse assessed as log reduction in extracellular bacterial cfu in peritoneum at 10 mg/kg, sc administered 2 hrs after infection measured after 4 hrs; format: functional, organism-based; parameters: dose 10 mg/kg; procedure, shortened: as §4
Serum [29] = assay: Protein binding in human serum at 240 mg, im; format: ADME, cell-free
Homo sapiens [30] = assay: Half life in human at 240 mg, im; format: ADME, organism-based; settings: in vivo
Homo sapiens [31] = assay: Cmax in human at 240 mg, im; format: ADME, organism-based; parameters: dose 240 mg, route […]; settings: in vivo
Staphylococcus aureus [32] = assay: Bactericidal activity against Staphylococcus aureus E19977 assessed as log reduction in cfu at 9 mg/liter upto 24 hrs by time-kill study; format: functional, organism-based; procedure, shortened: as §6

CO[C@H]1/C=C/O[C@@]2(C)Oc3c(C)c(O)c4c(O)c(c(/C=N/N5CCN(C)CC5)c(O)c4c3C2=O)NC(=O)/C(C)=C\C=C\[C@H](C)[C@H](O)[C@@H](C)[C@@H](O)[C@@H](C)[C@H](OC(C)=O)[C@@H]1C [RIFAMPIN]
Activity (Staphylococcus aureus [1]): inactive | Activity (Staphylococcus aureus [2]): inactive | Activity (Staphylococcus aureus [3]): Active | Activity (Staphylococcus aureus [4]): inactive | Activity (Staphylococcus aureus [5]): inactive | Activity (Staphylococcus aureus [6]): inactive | Activity (Staphylococcus aureus [7]): inactive | Activity (Staphylococcus aureus [8]): inactive | Activity (Staphylococcus aureus [9]): inactive | Activity (Serum [10]): 80% | Activity (Staphylococcus aureus [11]): inactive | Activity (Staphylococcus aureus [12]): inactive | Activity (Staphylococcus aureus [13]): Active | Activity (Staphylococcus aureus [14]): Active | Activity (Staphylococcus aureus [15]): inactive | MIC (Staphylococcus aureus [16]): < 0.016 mg/L | Activity (Staphylococcus aureus [17]): inactive | Activity (Staphylococcus aureus [18]): inactive | FC (Staphylococcus aureus [19]): 2 | FC (Staphylococcus aureus [20]): 2 | Activity (Staphylococcus aureus [21]): Active | Activity (Staphylococcus aureus [22]): inactive | Activity (Staphylococcus aureus [23]): Active | FC (Staphylococcus aureus [24]): 2 | Activity (Staphylococcus aureus [25]): inactive | FC (Staphylococcus aureus [26]): >2 | Activity (Staphylococcus aureus [27]): inactive | Activity (Staphylococcus aureus [28]): inactive

GENTAMICIN [listing 1 of 2 here]
Activity (Serum [29]): 10% | t1/2 (Homo sapiens [30]): 2 h | Cmax (Homo sapiens [31]): 10 µg/mL

GENTAMICIN [listing 2 of 2 here]
Activity (Staphylococcus aureus [2]): inactive | Activity (Staphylococcus aureus [5]): inactive | FC (Staphylococcus aureus [32]): 4 | Activity (Staphylococcus aureus [8]): inactive | Activity (Staphylococcus aureus [9]): inactive | Activity (Staphylococcus aureus [14]): inactive | MIC (Staphylococcus aureus [16]): 0.38 mg/L | Activity (Staphylococcus aureus [21]): inactive | FC (Staphylococcus aureus [26]): > 2 | Activity (Staphylococcus aureus [27]): inactive | Activity (Staphylococcus aureus [28]): inactive
